Results from different studies.
Lines come from different studies, so protocols differ.
Target: Dual specificity protein kinase CLK3 (CLK3, Homo sapiens, UniProt P49761)

| Structure (SMILES) | assay | setting | measurement | value |
| --- | --- | --- | --- | --- |
| COc1cc(Nc2ncc(F)c(Nc3ccc4c(n3)NC(=O)C(C)(C)O4)n2)cc(OC)c1OC | binding, competition with immobilised ligand | 10 µM | inhibition | 78% |
| N#CC1(c2ccccn2)CCN(Cc2cc(C(=O)O)c(=O)n3ccccc23)CC1 | cell-free assay, competition with immobilised ligand | 1 µM | remaining binding | 100% |
| C#Cc1n[nH]c2c(-c3cn([C@@H](C)c4ccccn4)c(=O)[nH]c3=O)cc(F)cc12 | enzyme activity, inhibitor | 0.1 µM | inhibition | 0.7% |
| Cn1cncc1[C@@](O)(COc1ccc(C#N)cc1-c1ccc(OC(F)(F)F)cc1)c1ccc(C#N)cc1 | cell-free assay, competition with immobilised ligand | 1 µM | remaining binding | 100% |
| Cn1cc(-c2cc(F)cc(N3CCn4c(cc5c4CCCC5)C3=O)c2CO)cc(Nc2ccc(N3CCN(C4COC4)CC3)cn2)c1=O | enzyme activity, inhibitor | 0.1 µM | inhibition | 11% |
| CCn1cnc2c(Nc3cccc(Cl)c3)nc(N[C@H]3CCCC[C@H]3N)nc21 | enzyme activity, inhibitor | 0.5 µM | remaining activity | 99.8% |
| COc1ncccc1-c1cnn2ccc(N3CCN(C(=O)OC(C)C)CC3)nc12 | binding, competition with immobilised ligand | 1 µM | remaining binding | 78% |
| Nc1ncc(-c2nc(N3CCOCC3)nc(N3CCOCC3)n2)c(C(F)F)n1 | binding, competition with immobilised ligand | 10 µM | remaining binding | 90% |
| Cn1cc(-c2cccc(N3CCc4c(sc5c4CC(C)(C)C5)C3=O)c2CO)cc(Nc2ccncn2)c1=O | enzyme activity, inhibitor | 1 µM | inhibition | 4% |
| Cc1nn(C)cc1-c1nc2c(N3CCN(Cc4ccc(Cl)cc4)CC3)c(Cl)cnc2[nH]1 | binding, competition with immobilised ligand | 1 µM | remaining binding | 88% |
| CC(C)(C)c1cc(C=C(C#N)C#N)cc(Br)c1O | enzyme activity, inhibitor | 0.5 µM | remaining activity | 122% |
